Measurements of several laboratories.
Each line is one published result; the experiments were not run side by side.
Target: Phosphatidylinositol 4,5-bisphosphate 3-kinase catalytic subunit beta isoform (PIK3CB, Homo sapiens, UniProt P42338)

| Compound | read-out | method | tested at | remaining binding [%] |
| --- | --- | --- | --- | --- |
| CN(c1nccc(-c2cnn3ncccc23)n1)C1CC1 | binding | – | 1 µM | 100 |
| O=C(NCCCN1CCOCC1)c1ccc(Nc2ncc(Cl)c(-c3ccc(Cl)s3)n2)cc1 | binding | competition with immobilised ligand | 1 µM | 99 |
| Cc1cc(NC(=O)c2cccc(S(F)(F)(F)(F)F)c2)cc(-n2ccn3nc(-c4cccnc4)cc23)c1 | cell-free assay | competition with immobilised ligand | 1 µM | 100 |
| O=C(c1ccc(Nc2ncc(Cl)c(-c3cc4ccccc4s3)n2)cc1)N1CCC(N2CCCC2)CC1 | binding | competition with immobilised ligand | 1 µM | 100 |
| COc1ccc2c(O[C@@H]3C[C@H]4C(=O)N[C@]5(C(=O)O)CC5/C=C\CCCCC[C@H](NC(=O)OC5CCCC5)C(=O)N4C3)cc(-c3csc(NC(=O)C(C)C)n3)nc2c1C (stereo partly drawn) | cell-free assay | competition with immobilised ligand | 1 µM | 62 |
| O=C(NCC1CCOCC1)c1n[nH]cc1NC(=O)c1c(F)cccc1F | binding | competition with immobilised ligand | 1 µM | 91 |
| N[C@H]1CCN(c2nccc(-c3cnn4ncccc34)n2)C1 | binding | – | 1 µM | 100 |
| c1cncc(-c2cccc(Nc3nccc(NC4CCCCC4)n3)c2)c1 | binding | competition with immobilised ligand | 10 µM | 100 |
| O=C(NCc1ncc(C(F)(F)F)cc1Cl)c1ccc2c(c1)C1(CCS(=O)(=O)CC1)[C@H](C1CC1)N2S(=O)(=O)c1ccc(F)cc1 | cell-free assay | competition with immobilised ligand | 1 µM | 68 |
| CC1CCCN1c1nccc(-c2cnn3ncccc23)n1 (stereo not drawn) | binding | – | 1 µM | 100 |
| COc1cnc(Nc2cccc(S(N)(=O)=O)c2)nc1N1CCN(c2ccccc2)CC1 | binding | competition with immobilised ligand | 1 µM | 86 |
| CN(CCCC(F)(F)F)c1nccc(-c2cnn3ncccc23)n1 | binding | – | 1 µM | 100 |
| COc1cc(-c2cn(C3CCc4ccccc4N(CC(F)(F)F)C3=O)nn2)ccc1-n1ccc(C)n1 (stereo not drawn) | cell-free assay | competition with immobilised ligand | 1 µM | 100 |
| O=C(c1ccc(Nc2ncc(Cl)c(-c3ccc(Cl)s3)n2)cc1)N1CCC(N2CCCC2)CC1 | binding | competition with immobilised ligand | 1 µM | 100 |
| CNC(=O)[C@@H]1CC[C@@H](n2c(-c3ccc4cnccc4c3)nc3ccc(C(=O)NCc4cccc(C(N)=O)c4)cc32)C1 | binding | competition with immobilised ligand | 1 µM | 100 |
| CN(C)C(=O)Cn1cc(-c2nc(C3(c4ccc(-c5cnc(N)nc5)cc4)CC3)no2)cn1 | cell-free assay | competition with immobilised ligand | 1 µM | 96 |
| FC(F)(F)Oc1cccc(-c2cnc3ccc(-c4ccncc4)nn23)c1 | cell-free assay | competition with immobilised ligand | 5 µM | 48 |
| c1cnn2ncc(-c3ccnc(N4CCC45COC5)n3)c2c1 | binding | – | 1 µM | 62 |
| CS(=O)(=O)c1cc(C2(NC(=O)c3cncc4c3cnn4-c3ccc(F)cc3)CC2)ccn1 | cell-free assay | competition with immobilised ligand | 1 µM | 100 |
| COc1ncc2cc3ccccc3nc2c1C#N | cell-free assay | competition with immobilised ligand | 5 µM | 100 |
| C[C@H]1CCN(c2nccc(-c3cnn4ncccc34)n2)C1 | binding | – | 1 µM | 65 |
